Results reported in ChEMBL document CHEMBL1143835, “Antipropionibacterial activity of BAL19403, a novel macrolide antibiotic” (2007).
Converted amounts (≈) assume the structure as drawn.

Key:
Cutibacterium acnes [1] = assay: Antibacterial activity against drug-resistant Propionibacterium acnes SW10 after 48 hrs by broth microdilution method; type: functional
How it was run: (§1)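 Broth microdilution MIC in Wilkins-Chalgren broth without lysed horse blood, following CLSI anaerobe guidelines. Plates were held in anaerobic jars with atmosphere generators (O2 <0.1% by 2.5 h, CO2 >15% by 24 h) at 35 to 37°C for 48 h. Growth was read with an illuminated plate reader and magnifying mirror.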

Cutibacterium acnes [2] = assay: Antibacterial activity against drug-resistant Propionibacterium acnes SW16 after 48 hrs by broth microdilution method; type: functional; how it was run: as §1
Cutibacterium acnes [3] = assay: Antibacterial activity against drug-resistant Propionibacterium acnes SW17 after 48 hrs by broth microdilution method; type: functional; how it was run: as §1
Cutibacterium acnes [4] = assay: Antibacterial activity against drug-resistant Propionibacterium acnes SW26 after 48 hrs by broth microdilution method; type: functional; how it was run: as §1
Cutibacterium acnes [5] = assay: Antibacterial activity against drug-resistant Propionibacterium acnes D-04/97 after 48 hrs by broth microdilution method; type: functional; how it was run: as §1
Cutibacterium acnes [6] = assay: Antibacterial activity against drug-resistant Propionibacterium acnes OK8/97 after 48 hrs by broth microdilution method; type: functional; how it was run: as §1
Cutibacterium acnes [7] = assay: Antibacterial activity against drug-resistant Propionibacterium acnes EG7NS after 48 hrs by broth microdilution method; type: functional; how it was run: as §1
Cutibacterium acnes [8] = assay: Antibacterial activity against drug-resistant Propionibacterium acnes EG13NS after 48 hrs by broth microdilution method; type: functional; how it was run: as §1
[9] = tested on: Propionibacterium granulosum; assay: Antibacterial activity against drug-resistant Propionibacterium granulosum NCTC-11865 after 48 hrs by broth microdilution method; type: functional; settings: Cutibacterium granulosum, NCTC-11865, 48 h; how it was run: as §1
Cutibacterium acnes [10] = assay: Antibacterial activity against drug-resistant Propionibacterium acnes SW11 after 48 hrs by broth microdilution method; type: functional; how it was run: as §1
Cutibacterium acnes [11] = assay: Antibacterial activity against drug-resistant Propionibacterium acnes EG3NS after 48 hrs by broth microdilution method; type: functional; how it was run: as §1
Cutibacterium acnes [12] = assay: Antibacterial activity against drug-resistant Propionibacterium acnes SW3CD after 48 hrs by broth microdilution method; type: functional; how it was run: as §1
Cutibacterium acnes [13] = assay: Antibacterial activity against drug-resistant Propionibacterium acnes P95 after 48 hrs by broth microdilution method; type: functional; how it was run: as §1
Cutibacterium acnes [14] = assay: Antibacterial activity against drug-resistant Propionibacterium acnes FG7E after 48 hrs by broth microdilution method; type: functional; how it was run: as §1
Cutibacterium acnes [15] = assay: Antibacterial activity against drug-resistant Propionibacterium acnes GE4E after 48 hrs by broth microdilution method; type: functional; how it was run: as §1
Cutibacterium acnes [16] = assay: Antibacterial activity against drug-resistant Propionibacterium acnes SP64E after 48 hrs by broth microdilution method; type: functional; how it was run: as §1
Cutibacterium acnes [17] = assay: Antibacterial activity against drug-resistant Propionibacterium acnes SW101CDA after 48 hrs by broth microdilution method; type: functional; how it was run: as §1
Cutibacterium acnes [18] = assay: Antibacterial activity against drug-resistant Propionibacterium acnes P:413 after 48 hrs by broth microdilution method; type: functional; how it was run: as §1
Cutibacterium acnes [19] = assay: Antibacterial activity against drug-resistant Propionibacterium acnes P322:2 after 48 hrs by broth microdilution method; type: functional; how it was run: as §1
Cutibacterium acnes [20] = assay: Antibacterial activity against drug-resistant Propionibacterium acnes EG7NS after 72 hrs; type: functional
How it was run: (§2)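 MBC for P. acnes followed MIC assays by standard methodology. Samples were plated on Wilkins-Chalgren agar, incubated anaerobically in GENbox jars at 35 to 37°C, and examined for growth after 72 h.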

Cutibacterium acnes [21] = assay: Antibacterial activity against drug-resistant Propionibacterium acnes SW3CD after 72 hrs; type: functional; how it was run: as §2
Cutibacterium acnes [22] = assay: Antibacterial activity against drug-resistant Propionibacterium acnes P95 after 72 hrs; type: functional; how it was run: as §2
Cutibacterium acnes [23] = assay: MBC/MIC ratio of Propionibacterium acnes EG7NS; type: functional
How it was run: (§3)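 MIC by CLSI broth microdilution in Wilkins-Chalgren broth in anaerobic jars (O2 <0.1%, CO2 >15%), read after 48 h at 35–37°C on an illuminated plate reader. For MBC, samples were plated onto Wilkins-Chalgren agar and incubated anaerobically for 72 h at 35–37°C before growth was scored.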

Cutibacterium acnes [24] = assay: MBC/MIC ratio of Propionibacterium acnes SW3CD; type: functional; how it was run: as §3
Cutibacterium acnes [25] = assay: MBC/MIC ratio of Propionibacterium acnes P95; type: functional; how it was run: as §3
Cutibacterium acnes [26] = assay: MBC/MIC ratio of Propionibacterium acnes SW101T; type: functional; how it was run: as §3
Corynebacterium jeikeium = assay: Antibacterial activity against Corynebacterium jeikeium after 48 hrs by broth microdilution method; type: functional
How it was run: (§4)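 Broth microdilution per CLSI in cation-adjusted Mueller-Hinton broth supplemented with 0.5% (vol/vol) Tween 80. Plates incubated at 35°C in ambient air for 44 to 48 h, then read visually. MICs in μg/ml; a geometric mean MIC was calculated across the corynebacterial strains.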

[27] = tested on: Corynebacterium diphtheriae; assay: Antibacterial activity against Corynebacterium diphtheriae after 48 hrs by broth microdilution method; type: functional; how it was run: as §4
[28] = tested on: Corynebacterium amycolatum; assay: Antibacterial activity against Corynebacterium amycolatum after 48 hrs by broth microdilution method; type: functional; how it was run: as §4
[29] = tested on: Corynebacterium minutissimum; assay: Antibacterial activity against Corynebacterium minutissimum after 48 hrs by broth microdilution method; type: functional; how it was run: as §4
[30] = tested on: Staphylococcus epidermidis; assay: Antibacterial activity against Staphylococcus epidermidis after 48 hrs by broth microdilution method; type: functional
Staphylococcus aureus [31] = assay: Antibacterial activity against methicillin-susceptible Staphylococcus aureus after 48 hrs by broth microdilution method; type: functional
[32] = Antibacterial activity against Streptococcus dysgalactiae subsp. dysgalactiae after 48 hrs by broth microdilution method; type: functional
[33] = tested on: Streptococcus equi subsp. zooepidemicus; assay: Antibacterial activity against Streptococcus equi subsp. zooepidemicus after 48 hrs by broth microdilution method; type: functional
Cutibacterium acnes [34] = assay: Antibacterial activity against drug-resistant Propionibacterium acnes P401:5 after 48 hrs by broth microdilution method; type: functional; how it was run: as §1
Cutibacterium acnes [35] = assay: Antibacterial activity against drug-resistant Propionibacterium acnes P425:1 after 48 hrs by broth microdilution method; type: functional; how it was run: as §1
Cutibacterium acnes [36] = assay: Antibacterial activity against drug-resistant Propionibacterium acnes P429:1 (SC) after 48 hrs by broth microdilution method; type: functional; how it was run: as §1
Cutibacterium acnes [37] = assay: Antibacterial activity against drug-resistant Propionibacterium acnes P429:1 (BC) after 48 hrs by broth microdilution method; type: functional; how it was run: as §1
Cutibacterium acnes [38] = assay: Antibacterial activity against drug-resistant Propionibacterium acnes SW54EA after 48 hrs by broth microdilution method; type: functional; how it was run: as §1
Cutibacterium acnes [39] = assay: Antibacterial activity against drug-resistant Propionibacterium acnes SW101T after 48 hrs by broth microdilution method; type: functional; how it was run: as §1
Cutibacterium acnes [40] = assay: Antibacterial activity against drug-resistant Propionibacterium acnes GE46EB after 48 hrs by broth microdilution method; type: functional; how it was run: as §1
Streptococcus pyogenes = assay: Antibacterial activity against Streptococcus pyogenes after 20 to 24 hrs by broth microdilution method
Staphylococcus aureus [41] = assay: Antibacterial activity against methicillin-resistant Staphylococcus aureus after 20 to 24 hrs by broth microdilution method
[42] = tested on: Propionibacterium granulosum; assay: Antibacterial activity against drug-resistant Propionibacterium granulosum QK6/92 after 48 hrs by broth microdilution method
Staphylococcus aureus [43] = assay: Antibacterial activity against borderline oxacillin-resistant Staphylococcus aureus after 20 to 24 hrs by broth microdilution method

## CCC[C@@H]1C[C@@H](C(=O)N[C@@H]([C@H]2O[C@H](SC)[C@H](O)[C@@H](O)[C@H]2O)[C@H](C)Cl)N(C)C1 [CLINDAMYCIN]
Cutibacterium acnes [1]
  MIC: 0.125 mg/L (≈ 0.294 µM)
Cutibacterium acnes [2]
  MIC: ≤ 0.06 mg/L
Cutibacterium acnes [3]
  MIC: ≤ 0.06 mg/L
Cutibacterium acnes [4]
  MIC: ≤ 0.06 mg/L
Cutibacterium acnes [5]
  MIC: 0.125 mg/L (≈ 0.294 µM)
Cutibacterium acnes [6]
  MIC: 0.125 mg/L (≈ 0.294 µM)
Cutibacterium acnes [7]
  MIC: ≤ 0.06 mg/L
Cutibacterium acnes [8]
  MIC: ≤ 0.06 mg/L
[9]
  MIC: ≤ 0.06 mg/L
Cutibacterium acnes [10]
  MIC: 0.5 mg/L (≈ 1.18 µM)
Cutibacterium acnes [11]
  MIC: 0.25 mg/L (≈ 0.588 µM)
Cutibacterium acnes [12]
  MIC: 8 mg/L (≈ 18.8 µM)
Cutibacterium acnes [13]
  MIC: 0.5 mg/L (≈ 1.18 µM)
Cutibacterium acnes [14]
  MIC: ≥ 32 mg/L
Cutibacterium acnes [15]
  MIC: > 512 mg/L
Cutibacterium acnes [16]
  MIC: > 512 mg/L
Cutibacterium acnes [17]
  MIC: ≥ 512 mg/L
Cutibacterium acnes [18]
  MIC: ≤ 0.06 mg/L
Cutibacterium acnes [19]
  MIC: 4 mg/L (≈ 9.41 µM)
Cutibacterium acnes [20]
  MBC: > 32 mg/L
Cutibacterium acnes [21]
  MBC: > 32 mg/L
Cutibacterium acnes [22]
  MBC: 32 mg/L (≈ 75.3 µM)
Cutibacterium acnes [23]
  Ratio: >=533
Cutibacterium acnes [24]
  Ratio: >4
Cutibacterium acnes [25]
  Ratio: >64
Cutibacterium acnes [26]
  Ratio: >2
Corynebacterium jeikeium
  MIC: 7.97 mg/L (≈ 18.8 µM)
[27]
  MIC: 7.97 mg/L (≈ 18.8 µM)
[28]
  MIC: 7.97 mg/L (≈ 18.8 µM)
[29]
  MIC: 7.97 mg/L (≈ 18.8 µM)
[30]
  MIC: 1.12 mg/L (≈ 2.64 µM)
Staphylococcus aureus [31]
  MIC: 1.16 mg/L (≈ 2.73 µM)
[32]
  MIC: 0.12 mg/L (≈ 0.282 µM)
[33]
  MIC: 0.11 mg/L (≈ 0.259 µM)
Cutibacterium acnes [34]
  MIC: 1 mg/L (≈ 2.35 µM)
Cutibacterium acnes [35]
  MIC: 512 mg/L (≈ 1200 µM)
Cutibacterium acnes [36]
  MIC: 4 mg/L (≈ 9.41 µM)
Cutibacterium acnes [37]
  MIC: 8 mg/L (≈ 18.8 µM)
Cutibacterium acnes [38]
  MIC: 32 mg/L (≈ 75.3 µM)
Cutibacterium acnes [39]
  MIC: 256 mg/L (≈ 602 µM)
Cutibacterium acnes [40]
  MIC: 512 mg/L (≈ 1200 µM)
Streptococcus pyogenes
  MIC: 0.07 mg/L (≈ 0.165 µM)
Staphylococcus aureus [41]
  MIC: 1.16 mg/L (≈ 2.73 µM)
[42]
  MIC: 1 mg/L (≈ 2.35 µM)
Staphylococcus aureus [43]
  MIC: 1.16 mg/L (≈ 2.73 µM)

## CC[C@H]1OC(=O)[C@H](C)[C@@H](O[C@H]2C[C@@](C)(OC)[C@@H](O)[C@H](C)O2)[C@H](C)[C@@H](O[C@@H]2O[C@H](C)C[C@H](N(C)C)[C@H]2O)[C@](C)(O)C[C@@H](C)C(=O)[C@H](C)[C@@H](O)[C@]1(C)O [ERYTHROMYCIN]
Cutibacterium acnes [1]
  MIC: ≤ 0.06 mg/L
Cutibacterium acnes [2]
  MIC: ≤ 0.06 mg/L
Cutibacterium acnes [3]
  MIC: ≤ 0.06 mg/L
Cutibacterium acnes [4]
  MIC: ≤ 0.06 mg/L
Cutibacterium acnes [5]
  MIC: ≤ 0.06 mg/L
Cutibacterium acnes [6]
  MIC: 0.125 mg/L (≈ 0.17 µM)
Cutibacterium acnes [7]
  MIC: ≤ 0.06 mg/L
Cutibacterium acnes [8]
  MIC: ≤ 0.06 mg/L
[9]
  MIC: 0.125 mg/L (≈ 0.17 µM)
Cutibacterium acnes [10]
  MIC: 0.125 mg/L (≈ 0.17 µM)
Cutibacterium acnes [11]
  MIC: ≤ 0.06 mg/L
Cutibacterium acnes [12]
  MIC: ≤ 0.06 mg/L
Cutibacterium acnes [13]
  MIC: 4 mg/L (≈ 5.45 µM)
Cutibacterium acnes [14]
  MIC: > 512 mg/L
Cutibacterium acnes [15]
  MIC: > 512 mg/L
Cutibacterium acnes [16]
  MIC: > 512 mg/L
Cutibacterium acnes [17]
  MIC: > 512 mg/L
Cutibacterium acnes [18]
  MIC: ≤ 0.06 mg/L
Cutibacterium acnes [19]
  MIC: > 512 mg/L
Cutibacterium acnes [20]
  MBC: > 32 mg/L
Cutibacterium acnes [21]
  MBC: 0.125 mg/L (≈ 0.17 µM)
Cutibacterium acnes [22]
  MBC: > 32 mg/L
Cutibacterium acnes [23]
  Ratio: >=533
Cutibacterium acnes [24]
  Ratio: >=2
Cutibacterium acnes [25]
  Ratio: >8
Corynebacterium jeikeium
  MIC: 1.47 mg/L (≈ 2 µM)
[27]
  MIC: 1.47 mg/L (≈ 2 µM)
[28]
  MIC: 1.47 mg/L (≈ 2 µM)
[29]
  MIC: 1.47 mg/L (≈ 2 µM)
[30]
  MIC: 3 mg/L (≈ 4.09 µM)
Staphylococcus aureus [31]
  MIC: 3.26 mg/L (≈ 4.44 µM)
[32]
  MIC: 0.09 mg/L (≈ 0.123 µM)
[33]
  MIC: 0.14 mg/L (≈ 0.191 µM)
Cutibacterium acnes [34]
  MIC: 2 mg/L (≈ 2.73 µM)
Cutibacterium acnes [35]
  MIC: > 512 mg/L
Cutibacterium acnes [36]
  MIC: 4 mg/L (≈ 5.45 µM)
Cutibacterium acnes [37]
  MIC: 2 mg/L (≈ 2.73 µM)
Cutibacterium acnes [38]
  MIC: > 512 mg/L
Cutibacterium acnes [39]
  MIC: > 512 mg/L
Cutibacterium acnes [40]
  MIC: > 512 mg/L
Streptococcus pyogenes
  MIC: 0.32 mg/L (≈ 0.436 µM)
Staphylococcus aureus [41]
  MIC: 3.26 mg/L (≈ 4.44 µM)
[42]
  MIC: 0.5 mg/L (≈ 0.681 µM)
Staphylococcus aureus [43]
  MIC: 3.26 mg/L (≈ 4.44 µM)
